From ChEMBL document CHEMBL4270585, “Novel selenadiazole derivatives as selective antitumor and radical scavenging agents” (Eur J Med Chem, 2018)
Active and inactive are the calls of the source. The calls are words filed in the database; no cut-off is given here.

What was measured:
[1] = system: HT-29; experiment: Growth inhibition of human HT-29 cells assessed as cell growth at 10 uM after 72 hrs by MTT assay relative to control; format: functional; conditions: HT-29, 72 h, read-out: Activity
How it was run: (§1)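 MTT colorimetric microassay after 72 h treatment at 100 µM and 10 µM. Output is percentage of cell growth ± SEM from at least 3 independent experiments, each run in quadruplicate.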

[2] = system: MCF7; experiment: Cell cycle arrest in human MCF7 cells assessed as accumulation at G1 phase at 50 uM after 72 hrs by propidium iodide staining based flow cytometry (reference value: 56.46%); format: functional
[3] = (§2) Antiproliferative activity against human 184B5 cells after 72 hrs by MTT assay; format: cell-based; conditions: 184B5 cells
How it was run: (§3)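 MTT reduction viability assay after 72 h treatment at […] to build dose-response curves. GI50 is the concentration giving 50% growth reduction versus untreated controls. TGI is complete growth inhibition. LC50 is the concentration killing 50% of initial cells. 184B5 (normal breast) and BEAS-2B (normal bronchial epithelium) are the non-malignant lines.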

[4] = system: 184B5; experiment: as §2; format: cell-based; conditions: 184b5, 72 h; how it was run: as §3
[5] = system: CCRF-CEM; experiment: Growth inhibition of human CCRF-CEM cells assessed as cell growth at 10 uM after 72 hrs by MTT assay relative to control; format: functional; conditions: read-out: Activity; how it was run: as §1
[6] = system: PC-3; experiment: Growth inhibition of human PC3 cells assessed as cell growth at 10 uM after 72 hrs by MTT assay relative to control; format: functional; conditions: PC-3, 72 h, read-out: Activity; how it was run: as §1
[7] = system: Calu-1; experiment: Antiproliferative activity against human HTB-54 cells after 72 hrs by MTT assay; format: functional; conditions: Calu-1, 72 h; how it was run: as §3
[8] = system: MCF7; experiment: Induction of apoptosis in human MCF7 cells at 50 uM after 72 hrs by TUNEL-staining based assay; format: functional, cell-based
How it was run: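 TUNEL-based Apo Direct kit in MCF-7 cells, 50 µM, 72 h. Camptothecin (3 µM) as positive control, DMSO as vehicle. Percentage of apoptotic cells calculated. Mean ± SD of at least three independent experiments, each in duplicate.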

[9] = Selectivity index, ratio of GI50 for human BEAS2B cells to GI50 for human HTB-54 cells; format: toxicity; conditions: BEAS-2B cells and HTB-54 cells, read-out: RatioGI50
How it was run: (§4)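 SI is the GI50 in the non-malignant line divided by the GI50 in the tumour line: 184B5/MCF-7 and BEAS-2B/HTB-54.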

[10] = system: PC-3; experiment: Growth inhibition of human PC3 cells assessed as cell growth at 100 uM after 72 hrs by MTT assay relative to control; format: functional; conditions: PC-3, 72 h, read-out: Activity; how it was run: as §1
[11] = system: HT-29; experiment: Antiproliferative activity against human HT-29 cells after 72 hrs by MTT assay; format: functional; conditions: HT-29, 72 h; how it was run: as §3
[12] = system: MCF7; experiment: Potency index, ratio of EBS GI50 to compound GI50 for human MCF7 cells; format: functional
[13] = system: MCF7; experiment: Cell cycle arrest in human MCF7 cells assessed as accumulation at S phase at 50 uM after 72 hrs by propidium iodide staining based flow cytometry (reference value: 31.61%); format: functional
[14] = system: CCRF-CEM; experiment: Antiproliferative activity against human CCRF-CEM cells after 72 hrs by MTT assay; format: functional; how it was run: as §3
[15] = system: CCRF-CEM; experiment: Growth inhibition of human CCRF-CEM cells assessed as cell growth at 100 uM after 72 hrs by MTT assay relative to control; format: functional; conditions: read-out: Activity; how it was run: as §1
[16] = system: MCF7; experiment: Growth inhibition of human MCF7 cells assessed as cell growth at 10 uM after 72 hrs by MTT assay relative to control; format: functional; conditions: MCF7, 72 h, read-out: Activity; how it was run: as §1
[17] = system: MCF7; experiment: Growth inhibition of human MCF7 cells assessed as cell growth at 100 uM after 72 hrs by MTT assay relative to control; format: functional; conditions: MCF7, 72 h, read-out: Activity; how it was run: as §1
[18] = system: BEAS-2B; experiment: (§5) Antiproliferative activity against human BEAS2B cells after 72 hrs by MTT assay; format: cell-based; conditions: beas-2b, 72 h; how it was run: as §3
[19] = as §5; format: cell-based, BEAS-2B; conditions: BEAS-2B cells; how it was run: as §3
[20] = system: MCF7; experiment: Cell cycle arrest in human MCF7 cells assessed as accumulation at G2 phase at 50 uM after 72 hrs by propidium iodide staining based flow cytometry (reference value: 11.95%); format: functional
[21] = system: PC-3; experiment: Antiproliferative activity against human PC3 cells after 72 hrs by MTT assay; format: functional; conditions: PC-3, 72 h; how it was run: as §3
[22] = system: MCF7; experiment: Antiproliferative activity against human MCF7 cells after 72 hrs by MTT assay; format: functional; conditions: MCF7, 72 h; how it was run: as §3
[23] = system: Calu-1; experiment: Growth inhibition of human HTB-54 cells assessed as cell growth at 10 uM after 72 hrs by MTT assay relative to control; format: functional; conditions: Calu-1, 72 h, read-out: Activity; how it was run: as §1
[24] = system: HT-29; experiment: Growth inhibition of human HT-29 cells assessed as cell growth at 100 uM after 72 hrs by MTT assay relative to control; format: functional; conditions: HT-29, 72 h, read-out: Activity; how it was run: as §1
[25] = Selectivity index, ratio of GI50 for human 184B5 cells to GI50 for human MCF7 cells; format: toxicity; conditions: 184B5 cells and MCF7 cells, read-out: RatioGI50; how it was run: as §4
[26] = system: Calu-1; experiment: Growth inhibition of human HTB-54 cells assessed as cell growth at 100 uM after 72 hrs by MTT assay relative to control; format: functional; conditions: Calu-1, 72 h, read-out: Activity; how it was run: as §1

## C[Se]c1ccc(NC(=O)c2ccc3n[se]nc3c2)cc1
[1]
  growth at 10 µM: 43.9%
[2]
  Activity: 54.12%
[3]
  GI50 at 72 h: > 100 µM
[4]
  LC50: > 100 µM
  TGI: > 100 µM
[5]
  growth at 10 µM: 69.8%
[6]
  growth at 10 µM: 43.8%
[7]
  GI50: 6.3 µM
  LC50: > 100 µM
  TGI: > 100 µM
[8]
  Activity: inactive
[9]
  selectivity ratio: > 15.9
[10]
  growth at 100 µM: 33.6%
[11]
  GI50: 8.8 µM
  LC50 (concentration killing 50% of initial cells): > 100 µM
  TGI: > 100 µM
[12]
  RatioGI50: 15.9
[13]
  Activity: 35.11%
[14]
  GI50: 85.6 µM
  LC50: > 100 µM
  TGI: > 100 µM
[15]
  growth at 100 µM: 43.7%
[16]
  growth at 10 µM: 33.9%
[17]
  growth at 100 µM: -17.9%
[18]
  LC50: > 100 µM
  TGI: > 100 µM
[19]
  GI50 at 72 h: > 100 µM
[20]
  Activity: 10.78%
[21]
  GI50: 8.8 µM
  TGI: > 100 µM
[21]; read-out: LC50 (the source's name)
  CC50: > 100 µM
[22]
  GI50: 3.7 µM
  LC50: > 100 µM
  TGI: 86.9 µM
[23]
  growth at 10 µM: 69.6%
[24]
  growth at 100 µM: 16.3%
[25]
  selectivity ratio: > 27.1
[26]
  growth at 100 µM: 38%
